Experiment [1] concerns the target T1, Adenosine receptor A3 (Homo sapiens) (UniProt P0DMS8).
T1 sequence (whole entry): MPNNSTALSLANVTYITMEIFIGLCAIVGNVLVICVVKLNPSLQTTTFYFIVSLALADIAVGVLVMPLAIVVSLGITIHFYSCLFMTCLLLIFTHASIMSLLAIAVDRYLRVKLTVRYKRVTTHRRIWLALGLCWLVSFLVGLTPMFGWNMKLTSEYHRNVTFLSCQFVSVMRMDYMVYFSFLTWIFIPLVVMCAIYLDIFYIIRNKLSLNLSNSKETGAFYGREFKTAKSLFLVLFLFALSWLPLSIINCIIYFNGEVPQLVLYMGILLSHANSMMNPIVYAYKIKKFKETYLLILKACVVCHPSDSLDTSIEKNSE
Description: Inverse agonist activity at human adenosine A3 receptor expressed in CHO cells assessed as cAMP accumulation at 10 uM measured after 150 mins in presence of [3H]cAMP by scintillation counting method relative to control. In kind it is functional, cell-based. The method, boiled down: (§1)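 Intact CHO cells expressing human A1, A2B or A3 receptor (grown in DMEM F12) exposed to test compound at 10 μM under basal conditions, no agonist; cAMP measured by competitive protein binding with [3H]-cAMP. Result as percent of basal cAMP (basal = 100%); mean ± SEM.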
On the technique in general: cAMP levels reflect the balance of adenylyl cyclase and phosphodiesterase activity.

Experiment [2] deals with T2, Adenosine receptor A1 (Homo sapiens) (UniProt P30542).
T2 sequence (whole entry): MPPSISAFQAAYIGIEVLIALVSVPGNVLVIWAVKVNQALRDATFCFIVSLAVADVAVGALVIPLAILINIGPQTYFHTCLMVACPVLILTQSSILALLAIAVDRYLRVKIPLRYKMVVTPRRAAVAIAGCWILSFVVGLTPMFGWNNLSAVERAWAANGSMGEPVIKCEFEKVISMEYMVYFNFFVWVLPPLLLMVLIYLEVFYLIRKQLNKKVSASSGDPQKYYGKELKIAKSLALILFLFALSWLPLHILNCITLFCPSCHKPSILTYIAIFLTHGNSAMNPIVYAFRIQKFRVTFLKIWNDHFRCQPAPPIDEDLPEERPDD
Put plainly: Inverse agonist activity at human adenosine A1 receptor expressed in CHO cells assessed as cAMP accumulation at 10 uM measured after 150 mins in presence of [3H]cAMP by scintillation counting method relative to control. In kind it is functional, cell-based. The gist of the method: as §1

For experiment [3], the target named is T3, Adenosine receptor A2b (Homo sapiens) (UniProt P29275).
T3 sequence (whole entry): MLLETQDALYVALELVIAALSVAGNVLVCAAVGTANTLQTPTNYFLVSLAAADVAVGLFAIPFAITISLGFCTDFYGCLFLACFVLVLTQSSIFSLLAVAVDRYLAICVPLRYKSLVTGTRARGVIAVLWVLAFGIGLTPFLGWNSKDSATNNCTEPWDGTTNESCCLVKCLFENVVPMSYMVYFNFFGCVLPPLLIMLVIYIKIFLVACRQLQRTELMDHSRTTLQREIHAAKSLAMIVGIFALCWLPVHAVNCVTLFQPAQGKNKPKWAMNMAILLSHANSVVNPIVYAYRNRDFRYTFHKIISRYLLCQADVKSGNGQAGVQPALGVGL
Description: Inverse agonist activity at human adenosine A2B receptor expressed in CHO cells assessed as cAMP accumulation at 10 uM measured after 150 mins in presence of [3H]cAMP by scintillation counting method relative to control. The format is functional, cell-based. The method, boiled down:
as §1

Experiment [4] deals with T4, Adenosine receptor A2a (Homo sapiens, UniProt P29274). Description: Displacement of [3H]ZM241385 from human adenosine A2A receptor expressed in CHO cell membranes measured after 60 mins by scintillation counting method. For orientation: Loss of bound radioactivity is the signal in a displacement assay; it reports binding, not function.
Another experiment addresses T5, Adenosine receptor A3 (Homo sapiens, UniProt P0DMS8).
T5 sequence (P0DMS8 whole entry): T1 sequence (whole entry)
Description: Displacement of [125I]AB-MECA from human adenosine A3 receptor expressed in CHO cell membranes measured after 120 mins by scintillation counting method. The method, boiled down: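 Membranes from CHO cells transfected with the human receptor (A1 or A3) competed against [3H]DPCPX (A1) or [125I]AB-MECA (A3) over a range of test concentrations, per earlier-described method; percent inhibition taken at 10 μM.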

Experiment [5] deals with T4, Adenosine receptor A2a. Put plainly: Antagonist activity against human adenosine A2A receptor expressed in CHO cells assessed as inhibition of CGS21680-stimulated cAMP accumulation measured after 150 mins in presence of [3H]cAMP by scintillation counting method. In kind it is functional, cell-based.
Another experiment has as its target T6, Adenosine receptor A2b (Homo sapiens, UniProt P29275).
T6 sequence (P29275 whole entry): T3 sequence (whole entry)
Description: Antagonist activity at human adenosine A2B receptor expressed in CHO cells assessed as inhibition of NECA-stimulated cAMP accumulation measured after 150 mins in presence of [3H]cAMP by scintillation counting method.

The target of a further experiment is T7, Adenosine receptor A1 (Homo sapiens, UniProt P30542).
T7 sequence (P30542 whole entry): T2 sequence (whole entry)
Put plainly: Displacement of [3H]DPCPX from human adenosine A1 receptor expressed in CHO cell membranes measured after 90 mins by scintillation counting method.

Experiment [6] concerns the target T4, Adenosine receptor A2a. Put plainly: Inverse agonist activity at human adenosine A2A receptor expressed in CHO cells assessed as inhibition of cAMP accumulation measured after 150 mins in presence of [3H]cAMP by scintillation counting method. The format is functional, cell-based.

Data on 17 compounds can be found in ChEMBL document CHEMBL4152311, “Structure-activity relationship studies and pharmacological characterization of N5-heteroarylalkyl-substituted-2-(2-furanyl)thiazolo[5,4-d]pyrimidine-5,7-diamine-based derivatives as inverse agonists at human A2A adenosine receptor” (Eur J Med Chem, 2018).

T4 sequence (P29274 whole entry): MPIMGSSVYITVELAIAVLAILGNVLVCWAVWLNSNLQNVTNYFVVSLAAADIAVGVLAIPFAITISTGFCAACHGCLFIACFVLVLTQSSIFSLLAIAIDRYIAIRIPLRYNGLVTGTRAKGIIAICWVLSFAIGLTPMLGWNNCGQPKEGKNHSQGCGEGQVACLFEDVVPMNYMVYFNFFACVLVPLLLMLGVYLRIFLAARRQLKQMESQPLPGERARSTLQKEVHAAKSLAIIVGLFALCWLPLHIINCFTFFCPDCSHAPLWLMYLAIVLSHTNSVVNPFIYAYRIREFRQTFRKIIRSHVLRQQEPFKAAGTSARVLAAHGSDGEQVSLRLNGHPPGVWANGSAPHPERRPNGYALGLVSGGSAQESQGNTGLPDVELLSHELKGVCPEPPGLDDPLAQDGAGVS

As for `Nc1nc(NCCc2ccco2)nc2sc(-c3ccco3)nc12`, the Activity was determined as 97% in experiment [1], 95% in experiment [2] and 103% in experiment [3].

For `Nc1nc(NCc2cccs2)nc2sc(-c3cccs3)nc12`, the Ki – broadly, the dissociation constant of the complex between target and ligand, obtained from inhibition or displacement – amounted to 10.1 nM at Adenosine receptor A2a [4], 38 nM at Adenosine receptor A3 and 73 nM at Adenosine receptor A1. The Activity was 99% in experiment [1], 97% in [2] and 96% in experiment [3]. The IC50 – broadly, the concentration needed to halve the response being measured – came out at 17.6 nM at Adenosine receptor A2a [5], 547 nM at Adenosine receptor A2b and 13.2 nM at Adenosine receptor A2a [6].

At Adenosine receptor A2a [4], `Nc1nc(NCCc2cccs2)nc2sc(-c3ccco3)nc12` yielded a KiH of 10.6 fM. This compound registered a KiL at Adenosine receptor A2a [4] of 18 nM. Besides, the Activity in [1] turned out to be 94%; in experiment [2] it was 100%; in experiment [3], 99%.

Take `Nc1nc(NCc2ccccn2)nc2sc(-c3ccco3)nc12`: the Activity was determined as 101% in experiment [1], 103% in [2] and 98% in [3].

In the case of `COc1ccccc1CNc1nc(N)c2nc(-c3cccs3)sc2n1`, the Ki on Adenosine receptor A2a [4] worked out at 2.24 nM; on Adenosine receptor A3, 275 nM; on Adenosine receptor A1 it was 17.3 nM. Moreover, the Activity is 103% in [1], 99% in experiment [2] and 106% in experiment [3]. Moreover, the 50% inhibitory concentration (IC50) on Adenosine receptor A2a [5] is 4.41 nM; on Adenosine receptor A2b, 4570 nM; at Adenosine receptor A2a [6] it was 3.36 nM.

Take `Cc1ccc(-c2nc3c(N)nc(NCc4cccs4)nc3s2)o1`: the Ki on Adenosine receptor A2a [4] stood at 34 nM; on Adenosine receptor A3 it was 15.3 nM; on Adenosine receptor A1 it was 71 nM. The IC50 at Adenosine receptor A2b stood at 91 nM.

As to `Nc1nc(NCc2ccncc2)nc2sc(-c3ccco3)nc12`, the results for the Activity in experiment [1], in experiment [2] and in experiment [3] were 102%, 103% and 103%, respectively.

Turning to `Nc1nc(NCc2cnccn2)nc2sc(-c3ccco3)nc12`, the Activity in experiment [1] amounted to 98%; in experiment [2], 102%; in experiment [3] it was 102%.

For the compound `COc1cccc(CNc2nc(N)c3nc(-c4ccc(C)o4)sc3n2)c1`, the values for the Ki on Adenosine receptor A2a [4], at Adenosine receptor A3 and at Adenosine receptor A1 were 144 nM, 160 nM and 70 nM, respectively. Further, on Adenosine receptor A2b, the IC50 was found to be 120 nM.

As to `Nc1nc(NCc2ccsc2)nc2sc(-c3ccco3)nc12`, the Activity in [1] was 105%; in [2], 98%; in [3], 99%.

Consider `Nc1nc(NCCc2cccnc2)nc2sc(-c3ccco3)nc12`, for which the Activity in experiment [1] came out at 102%; in experiment [2] it was 102%; in experiment [3], 97%.

As for `COc1cccc(CNc2nc(N)c3nc(-c4cccs4)sc3n2)c1`, the Ki at Adenosine receptor A2a [4] stood at 22 nM; on Adenosine receptor A3, 430 nM; on Adenosine receptor A1, 37 nM. In addition, the IC50 at Adenosine receptor A2b amounted to 2770 nM.

On Adenosine receptor A2a [4], `Nc1nc(NCc2cccnc2)nc2sc(-c3ccco3)nc12` returned a KiH of 217 fM. On Adenosine receptor A2a [4], the KiL was 0.68 nM. The Activity in experiment [1] is 100%; in experiment [2], 96%; in experiment [3], 97%.

`Nc1nc(NCc2cccs2)nc2sc(-c3ccco3)nc12` had a KiH on Adenosine receptor A2a [4] of 10.7 fM. Also, the KiL at Adenosine receptor A2a [4] worked out at 3.82 nM. The Activity in experiment [1] worked out at 96%; in experiment [2] it was 98%; in experiment [3], 99%.

Consider `Nc1nc(NCCc2ccc(O)cc2)nc2nc(-c3ccco3)nn12`, for which the Activity is 105% in [1] and 101% in experiment [2].

Take `COc1ccccc1CNc1nc(N)c2nc(-c3ccc(C)o3)sc2n1`: the Ki at Adenosine receptor A2a [4] was determined as 20 nM; at Adenosine receptor A3, 141 nM; on Adenosine receptor A1, 29 nM. Moreover, the IC50 at Adenosine receptor A2b was found to be 389 nM.

With `Nc1nc(NCc2ccco2)nc2sc(-c3ccco3)nc12`, the KiH at Adenosine receptor A2a [4] is 39 fM. This compound registered a KiL at Adenosine receptor A2a [4] of 1.73 nM. Further, the Activity was 104% in experiment [1], 101% in [2] and 101% in experiment [3].
